The values below come from ChEMBL document CHEMBL4513216, “Probing the Open Global Health Chemical Diversity Library for Multistage-Active Starting Points for Next-Generation Antimalarials” (ACS Infect Dis, 2020).

A short description of this data set: Toxicity liver stage against HepG2, at 10uM. It is filed as cell-based. Also on record: test concentration 10 uM, cell line HepG2-A16-CD81EGFP. The note with it: human, HepG2-A16-CD81EGFP cells; read-out: INHIBITION
Put shortly:
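Uninfected HepG2-A16-CD81EGFP cells, 3 × 10^3 per well, 1536-well, plated on prespotted compound at 10 μM final, parasite-free screening media added to match infected plates; puromycin 10 μM positive, DMSO 0.5% negative; run in parallel with 48 h PbLuc assay at 37 °C, 5% CO2; viability by CellTiter-Glo luminescence, normalized to controls.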
`Cc1ncc(C(=O)N2CC(C(=O)N3CCCCCC3)C2)c(C)n1`: the cytotoxicity at 10 µM is 6.39%.
Regarding `Cc1nc(C2CCN(S(C)(=O)=O)CC2)nc2c1CCC(=O)N2CC(C)C`, the cytotoxicity at 10 µM turned out to be 3.44%.
Consider `Cc1ccccc1CN1CCOC(c2nccc(CN(C)C)n2)C1` (configuration not stated), for which the cytotoxicity at 10 µM was -9.19%.
Turning to `O=C(c1ccncc1)N1CC[C@@H](O)[C@@H](O)[C@H](N2CCC(F)(F)CC2)C1`, the cytotoxicity at 10 µM was -10%.
For `CNc1cc(CNC(=O)c2cccnc2)nc(-c2ccncc2)n1`, the cytotoxicity at 10 µM was -9.88%.
In the case of `Cc1csc(C(=O)N2CCCC(c3[nH]ncc3S(C)(=O)=O)C2)c1` (configuration not stated), the cytotoxicity at 10 µM is -3.17%.
As to `Cc1cc(C)n(Cc2ccc(C(=O)N3CCOCC3(C)C)cc2)n1`, the cytotoxicity at 10 µM was -9.23%.
For `CCOc1ccc(N(C)Cc2nnc(C)o2)cc1` the value was 9.46%; for `CC(=O)NC1CCN(C(=O)Nc2cccc(C(F)(F)F)c2)CC1`, -6.74%; for `CCn1cnnc1CCNS(=O)(=O)N1CCCC1c1ccco1` (configuration not stated), -136%.
In the case of `O=C(OCCF)c1cccc(C(=O)N2CCCC2)n1`, the cytotoxicity at 10 µM amounted to 0.684%.
With `CC(C)CC(NCc1cccs1)c1ccccn1` (configuration not stated), the cytotoxicity at 10 µM turned out to be 3.46%.
Under `COC1CCN(CCNC(=O)NC(C)c2cccc(Cl)c2)CC1` (configuration not stated) stands -2.46%; under `CCN(CC)C(=O)CCCNC(=O)c1csc(NC2CC2)n1`, 8.67%.
Consider `CCc1nc(C(=O)N(C)CC(=O)N(C)C)nn1-c1ccccc1Cl`, for which the cytotoxicity at 10 µM was -23.5%.
`CCS(=O)(=O)NCCNCc1ccc(Cl)c2cccnc12`: the cytotoxicity at 10 µM is -0.969%.
As to `COc1ccc(CNC(=O)NCc2ccc(C(N)=O)cc2)cn1`, the cytotoxicity at 10 µM is -2.94%.
On to `Cc1ncc(CN(C)C(=O)Nc2cccc(C(=O)N3CCOCC3)c2)s1`, for which the cytotoxicity at 10 µM was determined as 11.6%.
On to `CN(C)C1(CNc2ncc(Br)cn2)CCOCC1`, for which the cytotoxicity at 10 µM was -8.66%.
In the case of `Cc1nn(C)c(C)c1OCC(=O)N1CCCCC1`, the cytotoxicity at 10 µM turned out to be 2.23%.
For `CCC(CC)(CC)NC(=O)Nc1nnc(-c2ccccn2)s1` the value was -2.27%.
With `CCOC1CCCN(C(=O)c2[nH]nc(C)c2Br)C1` (configuration not stated), the cytotoxicity at 10 µM came out at 0.966%.
As for `NC(=O)Cn1ccc(NC(=O)C2(c3cccc(F)c3)CCC2)n1`, the cytotoxicity at 10 µM was -5.75%.
In the case of `COC(C)c1cccc(NC(=O)N(CCC#N)Cc2ccccn2)c1` (configuration not stated), the cytotoxicity at 10 µM came to 13.1%.
As for `CC(NC(=O)N1CCC(CC(N)=O)CC1)c1csc2ccccc12` (configuration not stated), the cytotoxicity at 10 µM amounted to 1.73%.
`Cc1ccc(OCCCNC(=O)Cc2nc3ncccn3n2)cc1`: the cytotoxicity at 10 µM was -1.08%.
For `CC(C)c1noc(CS(=O)(=O)CC(=O)NCc2cccs2)n1` the value was 2.71%; for `CC(Sc1nnc(C2CC2)n1CC(N)=O)c1ccc(F)c(Cl)c1` (configuration not stated), 4.26%.
`CC(=O)NCC(=O)N1CCN(CC2CC2)c2ncccc2C1`: the cytotoxicity at 10 µM is 0.359%.
Under `Cc1cnc(C)c(N2CCCC(C/C=C/c3ccccc3)(C(=O)O)C2)n1` (configuration not stated) stands 9.42%; under `O=C(CCC1CCCN(S(=O)(=O)C2CC2)C1)Nc1ccc(Cl)cc1` (configuration not stated), 3.69%.
Turning to `CC(C)=CCN1CC2(CCN(C(=O)CCn3ccnc3C)CC2)CC1=O`, the cytotoxicity at 10 µM is -6.3%.
For `COc1cc(C)cc(C(C(=O)O)N(C)CCN2CCCC2)c1OC` (configuration not stated) the value was 0.712%; for `CC(C)Cc1ncc2c(n1)CN(c1cc(N3CCCC3)nc(N)n1)C2`, 0.489%; for `COCCN(C/C=C/c1ccccc1)Cc1ccccn1`, 6.82%.
For `Cc1ccc(C(C)NCc2cn(CCC(N)=O)c3ccccc23)cc1C` (configuration not stated) the value was -1.69%; for `O=C(COc1ccccc1O)N1CCOC(C(F)(F)F)C1` (configuration not stated), -2.3%.
As to `CCOc1ccnc(NCc2nc(C)cc(=O)[nH]2)n1`, the cytotoxicity at 10 µM is -8.42%.
With `Cn1c(C2CCCN2C(=O)c2cn(CCN)nn2)nc2ccccc21` (configuration not stated), the cytotoxicity at 10 µM was 3.76%.
Consider `CCn1c(C2CCN(Cc3cc(C)n(NC(C)=O)c3C)CC2)n[nH]c1=O`, for which the cytotoxicity at 10 µM was 4.74%.
As for `CC(=O)Nc1ccc(Oc2cccc(CN3CCCC3)c2)cc1`, the cytotoxicity at 10 µM is -14%.
As to `Cc1nc(O)cc(C2CCCN(C(=O)CN(C)c3ccccc3)C2)n1` (configuration not stated), the cytotoxicity at 10 µM was 12.8%.
For `Cc1ccccc1C1CCN(CCn2cc(-c3nccn3C)nn2)C1` (configuration not stated), the cytotoxicity at 10 µM was determined as 4.96%.
As for `C[C@@H]1CN(C(=O)CCN2CCCC2)CC[C@@]1(O)C1CCC1`, the cytotoxicity at 10 µM was -7.97%.
Take `NCCCn1nc(C(F)(F)F)c2c1CCC2`: the cytotoxicity at 10 µM was -8.3%.
Under `COc1ccc(CNC(C)Cn2cccn2)cc1OC` (configuration not stated) stands -0.966%; under `CCc1csc(C2CCCN(C(=O)c3cc(C4CC4)[nH]n3)C2)n1` (configuration not stated), -1.22%.
As to `CCc1nnc(CN(C)C2CCCN(Cc3noc(C4CC4)n3)C2)o1` (configuration not stated), the cytotoxicity at 10 µM was found to be 2.27%.
For `O=C(c1csc(-c2cnccn2)n1)N1CCCC1Cn1cccn1` (configuration not stated) the value was -7.35%; for `CCOc1ccc(C(=O)N(Cc2cnn(C)c2)C(C)C)cc1OCC`, -8.4%; for `CC(C(=O)N1CCOCC1)N1CCN(Cc2nccn2C)CC1` (configuration not stated), -1.71%.
For `O=C(c1cccc2ncccc12)N1CCCC(n2ccnc2)C1` (configuration not stated) the value was -11.6%; for `COc1ccc(CNCc2c(C(C)C)nn(C)c2OC)cn1`, -10.9%; for `Cc1noc(C)c1CC(=O)N1CCN(Cc2cscn2)CC1`, -8.72%.
On to `CCOc1cccc2c1OCC(C(=O)NS(=O)(=O)c1cccs1)=C2`, for which the cytotoxicity at 10 µM is -2.97%.
Under `COCCN(CCOC)Cc1nc2c(cnn2C)c(=O)[nH]1` stands -9.73%.
Consider `Cc1noc2ncc(C(=O)N3CCCC(n4cccn4)C3)cc12` (configuration not stated), for which the cytotoxicity at 10 µM is -1.39%.
For `CCC1CN(C(=O)Nc2cnc3c(cnn3C(C)C)c2)CCO1` (configuration not stated) the value was -9.46%; for `CC(NC(=O)Cc1cccs1)c1nnc2n1CCCCC2` (configuration not stated), -15.5%; for `CC(C)c1ncc2c(n1)CN(Cc1nc(-c3ccoc3)no1)CC2`, -3%.
For the compound `Cc1cnn(CC2CN(CC(=O)Nc3nnc(C)s3)CCO2)c1` (configuration not stated), the cytotoxicity at 10 µM is -0.472%.
For the compound `COc1c(CNC(c2ccc(F)cc2)c2nccn2C)c(C)nn1C` (configuration not stated), the cytotoxicity at 10 µM was -12.7%.
On to `CNS(=O)(=O)Cc1ccc(CNC(=O)Nc2cn[nH]c2)cc1`, for which the cytotoxicity at 10 µM was -0.935%.
As for `CC(Cn1cccn1)NC(=O)N(C)Cc1ccc(Cl)s1` (configuration not stated), the cytotoxicity at 10 µM is -11.9%.
For `C1CC(NCc2nc(C3CC3)no2)CN(Cc2noc(C3CC3)n2)C1` (configuration not stated), the cytotoxicity at 10 µM was -8.65%.
With `Cc1cc(C)n(CC2CCCN2CC(=O)N(C)Cc2cnn(C)c2)n1` (configuration not stated), the cytotoxicity at 10 µM was -5.85%.
Regarding `c1cnnc(N2CCCC(NCc3cn4ccccc4n3)C2)c1` (configuration not stated), the cytotoxicity at 10 µM was -5.87%.
Take `O=C(c1ccn(-c2cccc(F)c2)n1)N1CCCC(n2cccn2)C1` (configuration not stated): the cytotoxicity at 10 µM is -5.25%.
Take `Cc1nn(C)c(N2CCOCC2)c1CNCc1ccc(Cl)s1`: the cytotoxicity at 10 µM came to 4.09%.
For `CC1CN(C(=O)CN(Cc2ccccc2Br)C2CC2)CCO1` (configuration not stated), the cytotoxicity at 10 µM came out at 2.38%.
Turning to `c1cnn(Cc2nnc3n2CCCN(CC2CCOCC2)C3)c1`, the cytotoxicity at 10 µM worked out at 2.6%.
With `CCOc1ccc(C(=O)N2C[C@@H]3CC[C@H]2CN(C)C3)cc1OCC`, the cytotoxicity at 10 µM was -15.7%.
